From ChEMBL document CHEMBL1154611 (J Med Chem, 2009) come the findings set out here.

The target in one series is Motilin receptor (Oryctolagus cuniculus, UniProt A5A4K8). In words: Agonist activity at motilin receptor in rabbit smooth muscle assessed as maximal possible tissue contraction. Format: functional. In a few lines:
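Rabbit smooth muscle contractility assay. EC50 is the concentration giving 50% of the maximal possible contraction. Tachyphylaxis is the % contractile response to an EC90 drug concentration after three cycles of administration and washout.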

The target in series [1] is T1, hERG (KCNH2) (Homo sapiens, UniProt Q12809). In words: Inhibition of human ERG expressed in HEK cells at 300 uM. Format: cell-based, HEK293. To be noted: HEK cells expressing human ERG.
Series [2] has as its target T1, hERG (KCNH2). In words: Inhibition of human ERG expressed in HEK cells at 30 uM. Format: cell-based, HEK293. The note with it: HEK cells expressing human ERG.
In another series the test system is Streptococcus pneumoniae. In words: Antibacterial activity against erythromycin-sensitive Streptococcus pneumoniae ATCC 6301. Format: functional. In a few lines:
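MIC, the minimal growth inhibitory concentration, was determined in routine screening against the highly erythromycin-sensitive strain Streptococcus pneumoniae ATCC6301.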

Converted amounts (≈) assume the structure as drawn.

T1 sequence (Q12809 whole entry): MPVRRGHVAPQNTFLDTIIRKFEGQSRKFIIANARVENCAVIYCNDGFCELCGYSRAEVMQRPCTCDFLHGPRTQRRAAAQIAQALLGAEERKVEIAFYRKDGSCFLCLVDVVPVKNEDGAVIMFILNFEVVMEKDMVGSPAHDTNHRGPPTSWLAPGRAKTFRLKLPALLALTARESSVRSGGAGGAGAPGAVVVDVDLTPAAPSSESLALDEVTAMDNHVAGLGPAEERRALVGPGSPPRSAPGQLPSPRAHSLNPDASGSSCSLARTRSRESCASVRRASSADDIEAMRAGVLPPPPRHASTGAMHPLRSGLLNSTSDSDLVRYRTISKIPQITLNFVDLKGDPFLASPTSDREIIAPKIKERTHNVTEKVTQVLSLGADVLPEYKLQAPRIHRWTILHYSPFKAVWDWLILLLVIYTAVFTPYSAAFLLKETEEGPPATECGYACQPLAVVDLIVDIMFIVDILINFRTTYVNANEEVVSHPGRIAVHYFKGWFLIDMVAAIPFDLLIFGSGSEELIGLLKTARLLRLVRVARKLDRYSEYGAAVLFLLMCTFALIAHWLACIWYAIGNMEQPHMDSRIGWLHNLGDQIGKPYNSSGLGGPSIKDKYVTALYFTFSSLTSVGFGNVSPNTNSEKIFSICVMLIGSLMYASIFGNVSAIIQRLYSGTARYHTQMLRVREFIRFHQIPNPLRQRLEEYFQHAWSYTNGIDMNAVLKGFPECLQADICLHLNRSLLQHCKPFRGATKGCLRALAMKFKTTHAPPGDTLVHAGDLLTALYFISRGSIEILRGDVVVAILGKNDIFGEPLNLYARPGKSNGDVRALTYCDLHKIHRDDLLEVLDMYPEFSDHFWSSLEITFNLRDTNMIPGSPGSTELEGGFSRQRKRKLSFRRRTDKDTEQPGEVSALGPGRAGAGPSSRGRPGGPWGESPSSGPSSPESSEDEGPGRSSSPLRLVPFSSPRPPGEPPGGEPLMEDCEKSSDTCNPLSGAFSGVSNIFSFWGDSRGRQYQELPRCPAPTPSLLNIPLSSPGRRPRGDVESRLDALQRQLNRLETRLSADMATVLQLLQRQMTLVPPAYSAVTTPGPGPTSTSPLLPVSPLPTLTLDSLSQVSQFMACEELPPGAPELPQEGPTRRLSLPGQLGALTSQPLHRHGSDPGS
Sequence of Motilin receptor (A5A4K8 whole entry): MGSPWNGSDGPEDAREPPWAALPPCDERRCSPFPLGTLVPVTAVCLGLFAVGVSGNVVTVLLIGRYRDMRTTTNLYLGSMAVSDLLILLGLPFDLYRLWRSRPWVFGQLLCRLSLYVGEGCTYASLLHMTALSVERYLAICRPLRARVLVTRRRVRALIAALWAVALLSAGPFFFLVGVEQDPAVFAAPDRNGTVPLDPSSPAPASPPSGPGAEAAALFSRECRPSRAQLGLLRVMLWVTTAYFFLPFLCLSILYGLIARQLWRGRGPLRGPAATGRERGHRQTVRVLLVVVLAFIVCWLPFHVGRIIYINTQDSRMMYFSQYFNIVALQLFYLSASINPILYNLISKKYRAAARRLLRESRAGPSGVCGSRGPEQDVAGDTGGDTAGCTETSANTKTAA

In the case of `CC[C@H]1OC(=O)[C@H](C)[C@@H](O[C@H]2C[C@@](C)(OC)[C@@H](O)[C@H](C)O2)[C@H](C)[C@@H](O[C@@H]2O[C@H](C)C[C@H](N(C)C(C)C)[C@H]2O)[C@](C)(O)C[C@@H](C)[C@H](OCC(=O)NCc2ccccc2)[C@H](C)[C@@H](O)[C@]1(C)O`, the EC50 (commonly the concentration giving half of the maximal effect) at Motilin receptor was 79 nM. Besides, the inhibition (usually the change of the read-out against control, counted positive when it falls) at 300 µM at hERG (KCNH2) [1] turned out to be 100%. Further, testing at 30 µM against hERG (KCNH2) [2] gave an inhibition of 67%. The MIC (in general, the smallest concentration in the dilution series that meets the test's criterion for growth inhibition) with Streptococcus pneumoniae was 128 µg/mL (≈ 140 µM).

For `CC[C@H]1OC(=O)[C@H](C)[C@@H](O[C@H]2C[C@@](C)(OC)[C@@H](O)[C@H](C)O2)[C@H](C)[C@@H](O[C@@H]2O[C@H](C)C[C@H](N(C)C3CCC3)[C@H]2O)[C@](C)(O)C[C@@H](C)[C@H](OCC(=O)NC)[C@H](C)[C@@H](O)[C@]1(C)O`, the EC50 on Motilin receptor was found to be 510 nM. On hERG (KCNH2) [1], the inhibition at 300 µM is 53%. The molecule also showed an inhibition at 30 µM against hERG (KCNH2) [2] of 12%. Further, in the series on Streptococcus pneumoniae, the minimum inhibitory concentration (MIC) was over 128 µg/mL.

As for `CC[C@H]1OC(=O)[C@H](C)[C@@H](O[C@H]2C[C@@](C)(OC)[C@@H](O)[C@H](C)O2)[C@H](C)[C@@H](O[C@@H]2O[C@H](C)C[C@H](N(C)C(C)C)[C@H]2O)[C@](C)(O)C[C@@H](C)[C@H](OCCCCCC(=O)NC)[C@H](C)[C@@H](O)[C@]1(C)O`, the EC50 at Motilin receptor stood at 150 nM. The same molecule gave an inhibition at 300 µM at hERG (KCNH2) [1] of 61%. Moreover, at 30 µM the inhibition against hERG (KCNH2) [2] was 13%. The MIC with Streptococcus pneumoniae was found to be 128 µg/mL (≈ 144 µM).

In the case of `CC[C@H]1OC(=O)[C@H](C)[C@@H](O[C@H]2C[C@@](C)(OC)[C@@H](O)[C@H](C)O2)[C@H](C)[C@@H](O[C@@H]2O[C@H](C)C[C@H](N(C)C(C)C)[C@H]2O)[C@](C)(O)C[C@@H](C)[C@H](OCC(=O)NCC(F)(F)F)[C@H](C)[C@@H](O)[C@]1(C)O`, the EC50 on Motilin receptor is 160 nM. The molecule also yielded an inhibition at 300 µM against hERG (KCNH2) [1] of 82%. The same molecule returned an inhibition at 30 µM against hERG (KCNH2) [2] of 30%. In the series with Streptococcus pneumoniae, this molecule had an MIC of 128 µg/mL (≈ 142 µM).

Take `CC[C@H]1OC(=O)[C@H](C)[C@@H](O[C@H]2C[C@@](C)(OC)[C@@H](O)[C@H](C)O2)[C@H](C)[C@@H](O[C@@H]2O[C@H](C)C[C@H](N(C)C(C)C)[C@H]2O)[C@](C)(O)C[C@@H](C)[C@H](OCC(=O)NCCOC)[C@H](C)[C@@H](O)[C@]1(C)O`: the EC50 at Motilin receptor worked out at 50 nM. In addition, the inhibition at 300 µM against hERG (KCNH2) [1] came to 93%. Besides, the inhibition at 30 µM against hERG (KCNH2) [2] was 33%. Besides, 128 µg/mL (≈ 146 µM) was the least that counted as inhibitory with Streptococcus pneumoniae (MIC).

On to `CC[C@H]1OC(=O)[C@H](C)[C@@H](O[C@H]2C[C@@](C)(OC)[C@@H](O)[C@H](C)O2)[C@H](C)[C@@H](O[C@@H]2O[C@H](C)C[C@H](N(C)C(C)C)[C@H]2O)[C@](C)(O)C[C@@H](C)[C@H](OCc2ccc(C(=O)NC)cc2)[C@H](C)[C@@H](O)[C@]1(C)O`, for which the EC50 at Motilin receptor was found to be 1500 nM.

For `CC[C@H]1OC(=O)[C@H](C)[C@@H](O[C@H]2C[C@@](C)(OC)[C@@H](O)[C@H](C)O2)[C@H](C)[C@@H](O[C@@H]2O[C@H](C)C[C@H](N(C)C(C)C)[C@H]2O)[C@](C)(O)C[C@@H](C)[C@H](OCc2cccc(C(=O)NC)c2)[C@H](C)[C@@H](O)[C@]1(C)O`, on Motilin receptor, the EC50 amounted to 2100 nM. In addition, at hERG (KCNH2) [1], at 300 µM the inhibition was 100%. The same molecule yielded an inhibition at 30 µM at hERG (KCNH2) [2] of 63%.

For the molecule `CC[C@H]1OC(=O)[C@H](C)[C@@H](O[C@H]2C[C@@](C)(OC)[C@@H](O)[C@H](C)O2)[C@H](C)[C@@H](O[C@@H]2O[C@H](C)C[C@H](N(C)C(C)C)[C@H]2O)[C@](C)(O)C[C@@H](C)[C@H](OCCCCC(=O)NC)[C@H](C)[C@@H](O)[C@]1(C)O`, the EC50 on Motilin receptor turned out to be 270 nM. In addition, testing at 300 µM against hERG (KCNH2) [1] gave an inhibition of 45%. Further, the inhibition at 30 µM on hERG (KCNH2) [2] was 3%.

For `CC[C@H]1OC(=O)[C@H](C)[C@@H](O[C@H]2C[C@@](C)(OC)[C@@H](O)[C@H](C)O2)[C@H](C)[C@@H](O[C@@H]2O[C@H](C)C[C@H](N(C)C(C)C)[C@H]2O)[C@](C)(O)C[C@@H](C)[C@H](OCC(=O)NOC)[C@H](C)[C@@H](O)[C@]1(C)O`, at Motilin receptor, the EC50 turned out to be 92 nM. At hERG (KCNH2) [1], this molecule displayed an inhibition at 300 µM of 82%. The molecule also displayed an inhibition at 30 µM on hERG (KCNH2) [2] of 33%.
